Assay results taken from ChEMBL document CHEMBL1129589, “Anti-inflammatory 17beta-thioalkyl-16alpha,17alpha-ketal and -acetal androstanes: a new class of airway selective steroids for the treatment of asthma” (J Med Chem, 1996).

What was measured:
Rattus norvegicus [1] = assay: In vivo suppression of thymus weight by 30% following i.t. administration.; type: functional; details: inhaled or nasal
How it was run: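 Male Sprague-Dawley rats (~350 g, six per group) dosed intratracheally under halothane anesthesia at 0 and 24 h. Vehicle: 1% carboxymethyl cellulose/0.2% Tween 80 suspension, sonicated. First dose given with saline, second with Sephadex G200 (final 5 mg/mL). Rats killed at 48 h; lungs and thymus weighed. Doses reducing Sephadex-induced edema and thymus weight by 30% calculated.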

Glucocorticoid receptor = molecular target: T1, Glucocorticoid receptor (Rattus norvegicus, UniProt P06536); assay: Steroid binding against the rat thymus glucocorticoid receptor
T1 sequence (P06536 whole entry): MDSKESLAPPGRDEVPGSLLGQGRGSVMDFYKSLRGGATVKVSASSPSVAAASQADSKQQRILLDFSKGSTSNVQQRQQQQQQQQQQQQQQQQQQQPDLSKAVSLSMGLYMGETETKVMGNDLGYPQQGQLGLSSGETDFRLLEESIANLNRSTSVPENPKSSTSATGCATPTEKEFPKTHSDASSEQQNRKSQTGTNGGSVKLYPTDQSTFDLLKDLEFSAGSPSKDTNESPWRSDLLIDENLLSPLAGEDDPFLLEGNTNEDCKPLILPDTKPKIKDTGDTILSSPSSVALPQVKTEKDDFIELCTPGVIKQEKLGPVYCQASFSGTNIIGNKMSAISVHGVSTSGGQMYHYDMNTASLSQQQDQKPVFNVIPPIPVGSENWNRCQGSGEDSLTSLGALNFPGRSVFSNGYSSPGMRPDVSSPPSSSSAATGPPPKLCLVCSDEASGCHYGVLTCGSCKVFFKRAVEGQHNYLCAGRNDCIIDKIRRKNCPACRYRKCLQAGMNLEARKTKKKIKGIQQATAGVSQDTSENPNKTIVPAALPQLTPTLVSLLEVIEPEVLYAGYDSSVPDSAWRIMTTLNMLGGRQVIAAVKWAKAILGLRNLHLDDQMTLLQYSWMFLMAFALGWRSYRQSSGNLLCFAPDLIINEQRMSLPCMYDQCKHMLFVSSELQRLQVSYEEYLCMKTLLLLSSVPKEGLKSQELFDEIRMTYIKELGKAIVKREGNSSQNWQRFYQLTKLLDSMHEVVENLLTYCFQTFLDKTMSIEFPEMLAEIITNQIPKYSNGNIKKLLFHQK

H35 = assay: Induction of tyrosine aminotransferase activity in cultured rat liver H4IIE cells.; type: functional; details: read-out: ED50 (the source's name)
How it was run: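 Confluent H4IIE rat hepatoma cells (4-day culture) incubated overnight with steroid at 0-100 nM, in triplicate wells. Lysate equilibrated at 37 °C with α-ketoglutarate and pyridoxal phosphate in phosphate buffer, pH 7.3.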

Rattus norvegicus [2] = assay: Selectivity ratio of Topical vs Systemic routes of administration.; type: functional
How it was run: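 Male Sprague-Dawley rats (about 350 g, six per group) received the steroid intratracheally under halothane. It was suspended in 1% carboxymethyl cellulose/0.2% Tween 80 and given at 0 h with saline and at 24 h with Sephadex G200 (final 5 mg/mL). At 48 h, lungs and thymus were weighed. The ratio compares doses giving 30% reduction of lung edema and of thymus weight in the same animals.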

Rattus norvegicus [3] = assay: In vivo inhibition of Rat lung edema following i.t. administration.; type: functional; details: inhaled or nasal
Rattus norvegicus [4] = assay: Selectivity ratio of Topical vs Systemic routes of administration; type: functional
How it was run: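 Male Sprague-Dawley rats (about 350 g, six per group) were dosed intratracheally under halothane at 0 and 24 h, as a sonicated suspension in 1% carboxymethyl cellulose/0.2% Tween 80. The first dose was given with saline, the second with Sephadex G200 (final 5 mg/mL). Lungs and thymus were weighed at 48 h. The ratio compares doses reducing edema and thymus weight by 30%, both measured in the same animals.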

Row | Structure (SMILES) | ED50 (Rattus norvegicus [1]) [mg/kg] | IC50 (Glucocorticoid receptor) [nM] | EC50 (H35) [nM] | Selectivity (Rattus norvegicus [2]) | ED50 (Rattus norvegicus [3]) [mg/kg] | Selectivity (Rattus norvegicus [4])
1 | CCC[C@@H]1O[C@@H]2CC3C4CCC5=CC(=O)C=C[C@]5(C)[C@@]4(F)[C@@H](O)C[C@]3(C)[C@]2(SC)O1 (stereo partly drawn) | 1.8 | 1.7 | 1.7 | >0.56 | > 1 | 
2 | CCCC1O[C@@H]2C[C@H]3[C@@H]4CCC5=CC(=O)C=C[C@]5(C)[C@H]4[C@@H](O)C[C@]3(C)[C@]2(C(=O)CO)O1 (stereo partly drawn) [BUDESONIDE] | 0.96 | 2.9 | 0.2 | 0.4 | 0.39 | 
3 | CCC[C@@H]1O[C@@H]2CC3C4CCC5=CC(=O)C=C[C@]5(C)[C@@]4(F)[C@@H](O)C[C@]3(C)[C@]2(SCC)O1 (stereo partly drawn) | 7 | 3.3 | 1.5 | >0.43 | > 3 | 
4 | CCC[C@@H]1O[C@@H]2CC3C4C[C@H](F)C5=CC(=O)C=C[C@]5(C)[C@@]4(F)[C@@H](O)C[C@]3(C)[C@]2(SCF)O1 (stereo partly drawn) | 4.6 | 2.2 | 0.3 | 0.065 | 0.3 | 
5 | CC1(C)O[C@@H]2C[C@H]3[C@@H]4CCC5=CC(=O)C=C[C@]5(C)[C@@]4(F)[C@@H](O)C[C@]3(C)[C@]2(S(C)(=O)=O)O1 | 1.4 | 5.3 | 13 | 1.57 | 2.2 | 
6 | CCC[C@@H]1O[C@@H]2CC3C4C[C@H](F)C5=CC(=O)CC[C@]5(C)[C@@]4(F)[C@@H](O)C[C@]3(C)[C@]2(SC)O1 (stereo partly drawn) | 1 | 2.2 | 0.3 | 0.06 | 0.06 | 
7 | CC1(C)O[C@@H]2C[C@H]3[C@@H]4C[C@H](F)C5=CC(=O)C=C[C@]5(C)[C@@]4(F)[C@@H](O)C[C@]3(C)[C@]2(SCF)O1 | 1.9 | 4.3 | 1 | 0.037 | 0.07 | 
8 | CCC[C@@H]1O[C@@H]2CC3C4CCC5=CC(=O)CC[C@]5(C)[C@@]4(F)[C@@H](O)C[C@]3(C)[C@]2(SC)O1 (stereo partly drawn) | 5.2 |  | 0.7 |  | 3.6 | 
9 | CCC[C@@H]1O[C@@H]2CC3C4CCC5=CC(=O)C=C[C@]5(C)[C@@]4(F)[C@@H](O)C[C@]3(C)[C@]2(Sc2ccccn2)O1 (stereo partly drawn) | > 3 | 12 | > 100 |  | > 3 | 
10 | CC1(C)O[C@@H]2CC3C4CCC5=CC(=O)C=C[C@]5(C)[C@@]4(F)[C@@H](O)C[C@]3(C)[C@]2(Sc2ccccn2)O1 (stereo partly drawn) | > 3 | 22 | 50 |  | > 3 | 
11 | CCC[C@@H]1O[C@@H]2CC3C4CCC5=CC(=O)C=C[C@]5(C)[C@@]4(F)[C@@H](O)C[C@]3(C)[C@]2(SC(C)C)O1 (stereo partly drawn) | > 3 | 5.5 | 7 |  | > 3 | 
12 | CC=C[C@@H]1O[C@@H]2C[C@H]3[C@@H]4CCC5=CC(=O)C=C[C@]5(C)[C@@]4(F)[C@@H](O)C[C@]3(C)[C@]2(SC)O1 | 1.1 | 1.8 | 1.1 | >2.73 | > 3 | 
13 | CCC(=O)O[C@]1(C(=O)SCF)C(C)C[C@H]2[C@@H]3C[C@H](F)C4=CC(=O)C=C[C@]4(C)[C@@]3(F)[C@@H](O)C[C@@]21C (single isomer, unassigned) [FLUTICASONE PROPIONATE] | 0.47 |  | 0.1 |  | 0.05 | 
14 | CCC[C@@H]1O[C@@H]2CC3C4CCC5=CC(=O)C=C[C@]5(C)[C@@]4(F)[C@@H](O)C[C@]3(C)[C@]2([S+](C)[O-])O1 (stereo partly drawn) | 3 | 3.2 | 23 |  | > 3 | >1
15 | CS[C@@]12OC(C)(C)O[C@@H]1CC1C3C[C@H](F)C4=CC(=O)C=C[C@]4(C)[C@@]3(F)[C@@H](O)C[C@@]12C (stereo partly drawn) | 3.2 | 2.2 | 0.2 | 0.4 | 1.3 | 
16 | CS[C@@]12OC(C)(C)O[C@@H]1CC1C3CCC4=CC(=O)C=C[C@]4(C)[C@@]3(F)[C@@H](O)C[C@@]12C (stereo partly drawn) | 0.9 | 1.6 | 0.2 | 0.33 | 0.3 | 
17 | CCS[C@]1(SC)CC[C@H]2[C@@H]3CCC4=CC(=O)C=C[C@]4(C)[C@@]3(F)[C@@H](O)C[C@@]21C | 1.1 | 2.3 | 2 | 1.91 | 2.1 | 
18 | CCC[C@@H]1O[C@@H]2CC3C4CCC5=CC(=O)C=C[C@]5(C)[C@@]4(F)[C@@H](O)C[C@]3(C)[C@]2(SCF)O1 (stereo partly drawn) | 4 | 3.3 | 1.2 | >0.75 | > 3 | 
19 | CCC[C@@H]1O[C@@H]2CC3C4C[C@H](F)C5=CC(=O)C=C[C@]5(C)[C@@]4(F)[C@@H](O)C[C@]3(C)[C@]2(SC)O1 (stereo partly drawn) | 0.54 | 2.4 | 0.4 | 0.2 | 0.11 | 
